M1 antagonist = M1 muscarinic receptor (rat) antagonism. B-score at 10 µM. 3.4% of 64,000 active. CHO-M1 cells, Fluo-4 calcium, ACh EC80 antagonist mode; stronger effect = lower value;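 active = calcium fluorescence response, raw or row-and-column corrected B-score, differing from the plate sample mean either way at a set confidence level, mostly lower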
S1P1 ag pot = agonists and agonism potentiators of human S1P1 receptor | activation, % at 9.5 µM | 0.57% of 56,000 active | S1P1 CRE-bla cells, forskolin, beta-lactamase FRET, potentiator mode; S1P1 agonist co-added at EC20, 2 nM; 100% = saturating reference agonist, 0% = basal | AID 449 | P21453;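 active = activation above a cutoff set at the mean activation of all tested compounds plus 3 SD, cut at about 54% in these data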;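 also: forskolin at 4 µM as EC80 and the EC20 agonist is SEW2871; 100% = SEW2871 at its EC100 plus forskolin at EC80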
S1P3 agonist = activates the human S1P3 receptor. Q99500. S1P3 NFAT-BLA reporter cells, agonism, FRET ratio; relative to 1 µM S1P, basal subtracted. activation, % at 4.5 µM. 0.1% of 60,000 active;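 active = activation above the screen-wide mean plus 3 SD, cut at about 4.5% in these data, passing the limit was not always enough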
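Material: Human S1P3 NFAT-BLA reporter CHO cells | Incubation: Overnight plating, 4 h compound 37 °C, 2 h substrate RT | Signal: FRET β-lactamase substrate fluorescence, excitation 405 nm, 460/535 nm emission ratio, background-subtracted | Compound: 4.5 µM final, single dose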
D1 mod = allosterically modulates the human D1 dopamine receptor | HEK293 D1, CRE-luciferase, dopamine EC30 potentiation; actives deviate in either direction | B-score at 10 µM | 5.9% of 58,000 active | AID 641;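 active = luminescence count or its row- and column-corrected plate score outside the 99.7% band of the plate's sample wells, on either side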
TNAP act mid DEA = activates human TNAP at intermediate phosphate acceptor concentration. purified TNAP, CDP-star luminescence, 100 mM DEA, 30 min; stronger effect = higher value; scale: 0 levamisole-inhibited, 1 vehicle-only enzyme. activation factor at 20 µM. 64,000 tested, under 10 active. AID 813;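 active = activation factor of at least 2 at 20 µM, relative to controls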
Target sequence (P05186 whole entry, looked up): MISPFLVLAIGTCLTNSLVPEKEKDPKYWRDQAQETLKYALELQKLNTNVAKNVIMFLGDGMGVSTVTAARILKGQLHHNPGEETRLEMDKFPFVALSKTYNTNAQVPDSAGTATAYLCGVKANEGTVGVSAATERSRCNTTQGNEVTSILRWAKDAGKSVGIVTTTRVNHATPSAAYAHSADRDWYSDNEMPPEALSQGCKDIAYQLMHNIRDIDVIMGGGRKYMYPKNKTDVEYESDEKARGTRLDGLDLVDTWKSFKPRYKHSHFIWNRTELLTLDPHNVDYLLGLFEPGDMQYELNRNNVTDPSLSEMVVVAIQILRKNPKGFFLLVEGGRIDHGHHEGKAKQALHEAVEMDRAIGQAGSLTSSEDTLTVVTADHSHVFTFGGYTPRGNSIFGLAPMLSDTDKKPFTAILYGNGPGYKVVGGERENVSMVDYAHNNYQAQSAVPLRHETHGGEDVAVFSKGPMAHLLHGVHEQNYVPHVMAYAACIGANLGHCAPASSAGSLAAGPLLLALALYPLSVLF
M1 agonist = activates the M1 muscarinic receptor. CHO-M1 cells, Fluo-4 calcium fluorescence, agonist mode; stronger effect = higher value. B-score at 10 µM. 3% of 64,000 active;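 active = fluorescence rise, raw or as B-score row- and column-corrected plate score, outside the 99.7% band of its plate's samples, either direction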
D1 PAM confirm = confirmation of human D1 dopamine receptor allosteric modulators. 88% of 2,200 active. luminescence at 10 µM. shares compounds with D1 mod. HEK293 D1 CRE-luciferase, dopamine EC30 potentiation; stronger effect = higher value;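 active = luminescence in either of two replicates above the same-plate mean plus 3 SD of the low-dose dopamine control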
D1 no dopamine = secondary test of D1 modulators: activity without dopamine. shares compounds with D1 mod. HEK293 D1 CRE-luciferase, luminescence, no dopamine; stronger effect = higher value. luminescence at 10 µM. 0.8% of 1,900 active; in the data active = luminescence above about 3900
Isoprot counter = alters isoproterenol CRE-luciferase response in HEK293 cells; HEK293 D1 CRE-luciferase, isoproterenol EC30 counter-screen; stronger effect = higher value; 63% of 2,200 active; shares compounds with D1 mod; luminescence at 10 µM;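 active = luminescence in either replicate above plate mean of wells with a partly effective reference agonist dose plus 3 SD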;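 also: isoproterenol raises cAMP through native beta-adrenoceptor Gs so signal bypasses D1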
An asterisk follows results filed as active; . = no result shown. An excerpt weighted towards active compounds, which were near 11% of everything screened.

SMILES	M1 antagonist	S1P1 ag pot	S1P3 agonist	D1 mod	TNAP act mid DEA	M1 agonist	D1 PAM confirm	D1 no dopamine	Isoprot counter
C/C(Cl)=C/Cn1c(SCCN2CCOCC2)nc2c1c(=O)[nH]c(=O)n2C	-0.48	11	-1	1.1	0.9	-0.13	.	.	.
CC(C)N1C(=O)CCC1C(=O)NCc1ccccc1Cl (stereo not given)	0.2	-29	0	0.45	1	-0.49	.	.	.
CC(=O)c1ccc(Nc2ncnc3c2oc2ccccc23)cc1	0.29	-13	0	-0.89	0.9	0.5	.	.	.
C=CCOc1ccc(/C(CC)=N/O)c(OC)c1	0.33	-26	0	3.4*	0.9	-0.027	8264*	1700	3852
Cc1ccc(Nc2nnc(SCc3cc(=O)n4ccsc4n3)s2)c(C)c1	-0.28	-45	0	2.6*	0.9	-1.5	6736*	1632	3068
COc1ccc(N2CCN(CCNC(=O)C3CCN(S(=O)(=O)c4cccs4)CC3)CC2)cc1	-0.035	11	-2	-0.93	0.9	-0.73	.	.	.
CC(=O)Nc1cc2c(cc1C(=O)C(C)C)OCCO2	1.2	-9	0	5.3*	0.9	-0.95	14100*	.	3040*
COc1ccc(Cc2nn3c(-c4ccccc4Br)nnc3s2)cc1	-0.34	-6	0	5.4*	0.9	0.5	8536*	1392	4900*
COc1cc(C2C(C#N)=C(N)Oc3cc(O)ccc32)cc2c1OCO2 (stereo not given)	0.24	-9	-2	4.1*	1	-0.51	11740*	1532	3432*
COCCN1C(=O)c2oc3cc(C)c(C)cc3c(=O)c2C1c1cccc(O)c1 (stereo not given)	0.13	-17	-1	0.9	.	-0.79	.	.	.
COc1ccc(N(CC(=O)NC2CCCC2)C(=O)c2ccc(N3CCCCC3)nc2)cc1	-0.68	-4	0	-0.95	1	0.087	.	.	.
CCC(=O)Nc1nonc1-c1nc2ccccc2n1CCC(C)C	-0.055	18	1	0.73	1	0.56	.	.	.
Cc1nnc(NC(=O)C2COc3ccccc3O2)s1 (stereo not given)	-0.0073	.	-1	-0.5	1	0.065	.	.	.
Cc1cc(N2CCCC2=O)c(N)cc1N	-0.48	-9	0	-0.79	0.9	-0.13	.	.	.
Cn1c(=O)[nH]c(=O)c2[nH]c(N(Cc3ccccc3)Cc3ccccc3)nc21	-0.3	-56	1	8.4*	0.9	-0.24	16252*	.	3704*
O=C(Nc1ccc(Cl)cc1C(=O)NCc1cccnc1)c1ccco1	0.074	-12	0	10*	0.9	1.3	16768*	1484	2916*
CC1(c2ccc(Cl)cc2)NC(=O)N(CC(=O)N2CCCC2)C1=O (stereo not given)	0.016	-11	-1	0.91	0.9	-0.61	.	.	.
COc1nc(/C(N)=N/O)nc(N2CCCCC2)n1	1.1	-25	-1	13*	0.9	-0.034	24932*	1416	5356*
COc1cccc(NC(=O)CSc2nncn2N)c1	0.024	-2	0	-0.97	1	-0.35	.	.	.
Cc1ccc(N2CCCCn3c2nc2c3c(=O)n(CC(=O)O)c(=O)n2C)cc1	0.2	8	0	0.47	0.9	-0.44	.	.	.
CSc1ncccc1C(=O)OCn1nnc2ccccc2c1=O	0.6	6	2	3.3*	0.9	-0.37	9044*	1656	3480*
Cc1nn(-c2ccccc2)c2sc(C(=O)OCc3nnc(-c4ccccc4)o3)cc12	-0.0041	.	.	0.027	0.9	-0.2	.	.	.
Cc1ccc(-n2c(=O)cc(N3CC(C)CC(C)C3)[nH]c2=O)cc1 (stereo not given)	0.5	.	.	3.6*	0.9	-0.0052	3236*	1556	3572
CCOc1ccc(-c2[nH]nc3c2C(c2ccc4c(c2)OCO4)C(C#N)=C(N)O3)cc1OC (stereo not given)	0.023	2	0	2.4*	1	-0.41	10328*	10840*	4324*
NC(=O)c1cc(Br)cc2c3c([nH]c12)CCCC3	-2.1	25	0	3.9*	0.9	-0.016	11200*	1388	3456*
SMILES	M1 antagonist	S1P1 ag pot	S1P3 agonist	D1 mod	TNAP act mid DEA	M1 agonist	D1 PAM confirm	D1 no dopamine	Isoprot counter
N#CC1=C(N)N(c2ccccc2)C2=C(C(=O)CCC2)C1c1cccs1 (stereo not given)	-0.16	-2	0	3.2*	0.8	-0.59	7976*	1556	3880
c1ccc(Nc2nc3ccccc3n3cnnc23)cc1	-0.14	-8	-1	4.2*	0.9	0.11	15712*	1616	3056
O=C1CCCC(O)=C1C(C#Cc1ccccc1)C1=C(O)CCCC1=O	.	11	0	3.6*	0.9	.	6888	1524	2320
Cc1ccnc(SCCn2c(N3CCN(C)CC3)nc3c2c(=O)[nH]c(=O)n3C)n1	1.3	-7	-2	0.89	0.8	0.69	.	.	.
CCOC(=O)c1cnc(-n2nc(C)cc2C)nc1N(CC)CC	0.15	14	-1	-0.14	1	0.017	.	.	.
Nc1nc2n(n1)C(c1ccco1)CC(c1ccccc1)N2 (stereo not given)	-1.6	-17	0	14*	.	-0.99	20620*	1600	4180*
CCOC(=O)c1c(-c2ccsc2)csc1N	-0.66	-6	-1	7.5*	0.9	0.047	8708*	1572	2980
CCn1c(SCc2cccnc2)nc2c1c(=O)n(C)c(=O)n2C	1.2	-10	0	5*	0.8	0.021	5832*	1320	2496
Cc1nn(-c2ccccc2)c2sc(-c3n[nH]c(=S)o3)cc12	.	-3	0	.	0.8	.	.	.	.
Cc1cc2n(n1)C(c1ccc3c(c1)OCO3)Nc1c(C)cccc1-2 (stereo not given)	0.51	-16	0	12*	0.9	1.7	13912*	1536	3788*
CCOc1ccc(C2Oc3nc(SC)nnc3-c3ccccc3N2C(C)=O)cc1OC (stereo not given)	-0.023	-28	0	8.4*	0.9	0.33	11344*	1628	2996
CC1(C)CC(=O)CC(C)(C)N1OC(=O)c1ccccn1	0.3	2	-1	0.6	0.9	-0.58	.	.	.
Cc1ccc(-c2csc3nc(C)n(-n4c(C)ccc4C)c(=O)c23)o1	-0.69	-31	0	0.52	0.9	0.17	.	.	.
Cc1c(C(=O)Nc2ccccc2N2CCOCC2)sc2nc3n(c(=O)c12)CCC3	-0.061	.	.	0.59	1	0.83	.	.	.
COc1ccc(NC(=O)CN(c2ccc(C(C)C)cc2)S(=O)(=O)c2c(C)noc2C)cc1OC	-0.0066	27	-1	3*	0.9	-0.23	4788	1104	2228
COc1ccc(-c2c3c(=O)n(C)c(=O)n(C)c3cn2-c2cc(OC)ccc2OC)cc1	-1.6	-4	-1	6*	0.9	-0.97	8244*	1200	3484*

Source: PubChem
